Assay results from ChEMBL document CHEMBL1122061, “Use of a potential rabbit model for structure--behavioral activity studies of cannabinoids” (1982).

Tests used:
Format in all cases: functional
[1] = system: Oryctolagus cuniculus; assay: Number of rabbits convulsed at 1 mg/kg, iv out of 4 rabbits tested
In short: (§1)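 Adult tetrahydrocannabinol-seizure susceptible (THC-SS) rabbits, 2–4 kg, dosed intravenously with cannabinoid in 10% polysorbate 80/90% physiological saline. Presence or absence of behavioral convulsion was recorded within 20 min. Animals were reused for several compounds or doses, with at least 7 days between trials and treatments given in random order. Every rabbit also received 0.05 mg/kg Δ9-THC at least once. Aim was four rabbits per dose.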

[2] = system: Oryctolagus cuniculus; assay: Number of rabbits convulsed at 4 mg/kg, iv out of 1 rabbit tested; in short: as §1
[3] = system: Oryctolagus cuniculus; assay: Number of rabbits convulsed at 2 mg/kg, iv out of 2 rabbits tested; in short: as §1
[4] = system: Oryctolagus cuniculus; assay: Number of rabbits convulsed at 0.5 mg/kg, iv out of 1 rabbit tested; in short: as §1
[5] = system: Oryctolagus cuniculus; assay: Number of rabbits convulsed at 0.05 mg/kg, iv out of 4 rabbits tested; in short: as §1
[6] = system: Oryctolagus cuniculus; assay: Number of rabbits convulsed at 0.25 mg/kg, iv out of 1 rabbits tested; in short: as §1
[7] = system: Oryctolagus cuniculus; assay: Number of rabbits convulsed at 0.5 mg/kg, iv out of 1 rabbits tested; in short: as §1
[8] = system: Oryctolagus cuniculus; assay: Number of rabbits convulsed at 0.01 mg/kg, iv out of 4 rabbits tested; in short: as §1
[9] = system: Oryctolagus cuniculus; assay: Number of rabbits convulsed at 1 mg/kg, iv out of 1 rabbits tested; in short: as §1
[10] = system: Oryctolagus cuniculus; assay: Number of rabbits convulsed at 0.5 mg/kg, iv out of 4 rabbits tested; in short: as §1
[11] = system: Oryctolagus cuniculus; assay: Number of rabbits convulsed at 0.9 mg/kg, iv out of 3 rabbits tested; in short: as §1
[12] = system: Oryctolagus cuniculus; assay: Number of rabbits convulsed at 20 mg/kg, iv out of 3 rabbits tested; in short: as §1
[13] = system: Oryctolagus cuniculus; assay: Number of rabbits convulsed at 0.005 mg/kg, iv out of 4 rabbits tested; in short: as §1
[14] = system: Oryctolagus cuniculus; assay: Number of rabbits convulsed at 0.1 mg/kg, iv out of 4 rabbits tested; in short: as §1
[15] = system: Oryctolagus cuniculus; assay: Number of rabbits convulsed at 0.9 mg/kg, iv out of 4 rabbits tested; in short: as §1
[16] = system: Oryctolagus cuniculus; assay: Number of rabbits convulsed at 0.1 mg/kg, iv out of 2 rabbits tested; in short: as §1
[17] = system: Oryctolagus cuniculus; assay: Number of rabbits convulsed at 0.5 mg/kg, iv out of 3 rabbits tested; in short: as §1
[18] = system: Oryctolagus cuniculus; assay: Number of rabbits convulsed at 0.1 mg/kg, iv out of 1 rabbits tested; in short: as §1
[19] = system: Oryctolagus cuniculus; assay: Number of rabbits convulsed at 20 mg/kg, iv out of 2 rabbits tested; in short: as §1
[20] = system: Oryctolagus cuniculus; assay: Number of rabbits convulsed at 0.9 mg/kg, iv out of 1 rabbits tested; in short: as §1
[21] = system: Oryctolagus cuniculus; assay: Number of rabbits convulsed at 1 mg/kg, iv out of 3 rabbits tested; in short: as §1
[22] = system: Oryctolagus cuniculus; assay: Number of rabbits convulsed at 10 mg/kg, iv out of 1 rabbit tested; in short: as §1
[23] = system: Oryctolagus cuniculus; assay: Number of rabbits convulsed at 5 mg/kg, iv out of 1 rabbit tested; in short: as §1
[24] = system: Oryctolagus cuniculus; assay: Number of rabbits convulsed at 0.05 mg/kg, iv out of 3 rabbits tested; in short: as §1
[25] = system: Oryctolagus cuniculus; assay: Number of rabbits convulsed at 5 mg/kg, iv out of 1 rabbits tested; in short: as §1
[26] = system: Oryctolagus cuniculus; assay: Number of rabbits convulsed at 10 mg/kg, iv out of 1 rabbits tested; in short: as §1
[27] = system: Oryctolagus cuniculus; assay: Number of rabbits convulsed at 0.25 mg/kg, iv out of 5 rabbits tested; in short: as §1
[28] = system: Oryctolagus cuniculus; assay: Number of rabbits convulsed at 20 mg/kg, iv out of 1 rabbits tested; in short: as §1
[29] = system: Oryctolagus cuniculus; assay: Number of rabbits convulsed at 5 mg/kg, iv out of 4 rabbits tested; in short: as §1
[30] = system: Oryctolagus cuniculus; assay: Number of rabbits convulsed at 0.5 mg/kg, iv out of 7 rabbits tested; in short: as §1
[31] = system: Oryctolagus cuniculus; assay: Number of rabbits convulsed at 0.05 mg/kg, iv out of 2 rabbits tested; in short: as §1
[32] = system: Oryctolagus cuniculus; assay: Number of rabbits convulsed at 8 mg/kg, iv out of 2 rabbits tested; in short: as §1
[33] = system: Oryctolagus cuniculus; assay: Number of rabbits convulsed at 20 mg/kg, iv out of 4 rabbits tested; in short: as §1
[34] = system: Oryctolagus cuniculus; assay: Number of rabbits convulsed at 15 mg/kg, iv out of 1 rabbit tested; in short: as §1
[35] = system: Oryctolagus cuniculus; assay: Number of rabbits convulsed at 8 mg/kg, iv out of 1 rabbit tested; in short: as §1
[36] = system: Oryctolagus cuniculus; assay: Number of rabbits convulsed at 15 mg/kg, iv out of 7 rabbits tested; in short: as §1
[37] = system: Oryctolagus cuniculus; assay: Number of rabbits convulsed at 20 mg/kg, iv out of 6 rabbits tested; in short: as §1
[38] = system: Oryctolagus cuniculus; assay: Number of rabbits convulsed at 15 mg/kg, iv out of 10 rabbits tested; in short: as §1
[39] = system: Oryctolagus cuniculus; assay: Number of rabbits convulsed at 10 mg/kg, iv out of 6 rabbits tested; in short: as §1
[40] = system: Oryctolagus cuniculus; assay: Number of rabbits convulsed at 0.05 mg/kg, iv out of 14 rabbits tested; in short: as §1
[41] = system: Oryctolagus cuniculus; assay: Number of rabbits convulsed at 0.1 mg/kg, iv out of 10 rabbits tested; in short: as §1
[42] = system: Oryctolagus cuniculus; assay: Number of rabbits convulsed at 0.9 mg/kg, iv out of 9 rabbits tested; in short: as §1
[43] = system: Oryctolagus cuniculus; assay: Number of rabbits convulsed at 0.5 mg/kg, iv out of 20 rabbits tested; in short: as §1

CCCCCc1cc(O)c2c(c1)OC(C)(C)c1ccc(CO)cc1-2
No. of rabbits convulsed [1]: 1 | No. of rabbits convulsed [2]: 1 | No. of rabbits convulsed [3]: 2 | No. of rabbits convulsed [4]: 0

CCCCCc1cc(O)c2c(c1)OC(C)(C)[C@@H]1CC=C(CO)CC21 (some centres not stated)
No. of rabbits convulsed [5]: 4 | No. of rabbits convulsed [6]: 1 | No. of rabbits convulsed [7]: 1 | No. of rabbits convulsed [8]: 2 | No. of rabbits convulsed [9]: 1

CCCCCc1cc(O)c2c(c1)OC(C)(C)[C@@H]1C[C@H](O)C(C)=CC21 (some centres not stated)
No. of rabbits convulsed [5]: 4 | No. of rabbits convulsed [8]: 2

CCCCCc1cc(O)c2c(c1)OC(C)(C)[C@@H]1CC=C(C=O)CC21 (some centres not stated)
No. of rabbits convulsed [10]: 4 | No. of rabbits convulsed [5]: 4 | No. of rabbits convulsed [8]: 0

CCCCCc1cc(O)c2c(c1)OC(C)(C)C1=C2CCCC1
No. of rabbits convulsed [11]: 0 | No. of rabbits convulsed [12]: 1

CCCCCCC(C)(C)c1cc(O)c2c(c1)OC(C)(C)[C@@H]1CCC(=O)CC21 (some centres not stated)
No. of rabbits convulsed [13]: 3 | No. of rabbits convulsed [8]: 4 | No. of rabbits convulsed [14]: 4

CCCCCc1cc(O)c2c(c1)OC(C)(C)C1=C2CC(C)CC1 (configuration not stated)
No. of rabbits convulsed [15]: 4 | No. of rabbits convulsed [16]: 0 | No. of rabbits convulsed [17]: 2

CCCCCc1cc(O)c2c(c1)OC(C)(C)[C@@H]1C[C@@H](O)C(C)=CC21 (some centres not stated)
No. of rabbits convulsed [18]: 0 | No. of rabbits convulsed [19]: 0 | No. of rabbits convulsed [20]: 0

CCCCCc1cc(O)c2c(c1)OC(C)(C)[C@@H]1CC=C(C(=O)O)CC21 (some centres not stated)
No. of rabbits convulsed [21]: 0 | No. of rabbits convulsed [19]: 2 | No. of rabbits convulsed [22]: 0 | No. of rabbits convulsed [23]: 0

CCCCCC(C)C(C)c1cc(O)c2c(c1)OC(C)(C)[C@@H]1CC=C(C)CC21 (some centres not stated)
No. of rabbits convulsed [24]: 3 | No. of rabbits convulsed [8]: 3

CCCCCc1cc(O)c2c(c1)OC(C)(C)[C@@H]1CCC(C)CC21 (some centres not stated)
No. of rabbits convulsed [25]: 1 | No. of rabbits convulsed [18]: 1 | No. of rabbits convulsed [21]: 3 | No. of rabbits convulsed [5]: 2 | No. of rabbits convulsed [7]: 1

CCCCC(O)c1cc(O)c2c(c1)OC(C)(C)c1ccc(C)cc1-2 (configuration not stated)
No. of rabbits convulsed [25]: 0 | No. of rabbits convulsed [26]: 0

CC1=CC2c3c(O)cc(CCCCCO)cc3OC(C)(C)[C@@H]2CC1 (some centres not stated)
No. of rabbits convulsed [5]: 2 | No. of rabbits convulsed [14]: 4

CCCCCc1cc(O)c2c(c1)OC(C)(C)[C@@H]1CCC(CO)=CC21 (some centres not stated)
No. of rabbits convulsed [5]: 4 | No. of rabbits convulsed [8]: 3 | No. of rabbits convulsed [14]: 4 | No. of rabbits convulsed [27]: 5

CCCCCc1cc(O)c2c(c1)OC(C)(C)[C@@H]1CC=C(C)CC21 (single isomer, unassigned; (+))
No. of rabbits convulsed [28]: 1 | No. of rabbits convulsed [29]: 2

CCCCCc1cc(O)c2c(c1)OC(C)(C)[C@@H]1CC=C(C)CC21 (single isomer, unassigned; (-))
No. of rabbits convulsed [5]: 2 | No. of rabbits convulsed [30]: 7 | No. of rabbits convulsed [14]: 4

CC(=O)Oc1cc(OC(C)CCCc2ccccc2)cc2c1[C@@H]1C[C@H](O)CC[C@H]1[C@H](C)N2 (single isomer, unassigned; (-)) [NANTRADOL]
No. of rabbits convulsed [5]: 3 | No. of rabbits convulsed [31]: 2

CCCCCc1cc(O)c2c(c1)OC(C)(CCC=C(C)C)C=C2 (configuration not stated) [CANNABICHROMENE]
No. of rabbits convulsed [32]: 0 | No. of rabbits convulsed [33]: 1 | No. of rabbits convulsed [34]: 0

CCCCCc1cc(O)c2c(c1)OC1(C)CCC3C1C2C3(C)C (configuration not stated) [CANNABICYCLOL]
No. of rabbits convulsed [35]: 0 | No. of rabbits convulsed [19]: 0

C=C(C)[C@@H]1CCC(C)=C[C@H]1c1c(O)cc(CCCCC)cc1O [CANNABIDIOL]
No. of rabbits convulsed [36]: 0 | No. of rabbits convulsed [37]: 0

CCCCCc1cc(O)c2c(c1)OC(C)(C)c1ccc(C)cc1-2 [CANNABINOL]
No. of rabbits convulsed [38]: 10 | No. of rabbits convulsed [39]: 4

CCCCCc1cc(O)c2c(c1)OC(C)(C)[C@@H]1CCC(C)=C[C@@H]21 [DRONABINOL]
No. of rabbits convulsed [26]: 1 | No. of rabbits convulsed [40]: 14 | No. of rabbits convulsed [41]: 10 | No. of rabbits convulsed [42]: 9 | No. of rabbits convulsed [43]: 20 | No. of rabbits convulsed [8]: 0

CCCCCc1cc(O)cc(O)c1 [WHILE OLIVETOL]
No. of rabbits convulsed [33]: 0
